The values below come from ChEMBL document CHEMBL5223179, “Phenyl Dihydrouracil: An Alternative Cereblon Binder for PROTAC Design” (ACS Med Chem Lett, 2023).

The source made the active and inactive calls. The calls are words filed in the database; no cut-off is given here.

A short description of series [1]: Metabolic stability in mouse liver microsomes assessed as half life measured upto 240 mins in presence of NADPH regenerating system by LC-MS/MS analysis. Format: ADME, Microsome.
Series [2] deals with KOPTK1. Put plainly: Cytotoxicity against human KOPT-K1 cells incubated for 24 hrs by Celltiter-Glo assay. Format: functional. The note with it: read-out: LC50 (the source's name). Put shortly:
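KOPT-K1 human T-ALL cells exposed to compound for 24 h. Viability read by CellTiter-Glo luminescence. LC50 derived from concentration-response curves.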
A general note: In ATP-based viability assays light output follows the ATP content of the culture.

The target in series [3] is T1, Tyrosine-protein kinase Lck (Homo sapiens, UniProt P06239). Put plainly: Induction of LCK degradation in human KOPT-K1 cells assessed as maximum degradation after 4 hrs by immunoblotting analysis relative to control. Format: cell-based. Put shortly:
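KOPT-K1 cells were treated with increasing concentrations of compound for 4 h. Endogenous LCK was assessed by immunoblot. Degradation was calculated from quantified band intensities, and DC50 from the average of three independent experiments.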
Background: In western blotting, separated proteins are transferred to a membrane and probed.
Target sequence in this assay (P06239 2-509 limits assumed): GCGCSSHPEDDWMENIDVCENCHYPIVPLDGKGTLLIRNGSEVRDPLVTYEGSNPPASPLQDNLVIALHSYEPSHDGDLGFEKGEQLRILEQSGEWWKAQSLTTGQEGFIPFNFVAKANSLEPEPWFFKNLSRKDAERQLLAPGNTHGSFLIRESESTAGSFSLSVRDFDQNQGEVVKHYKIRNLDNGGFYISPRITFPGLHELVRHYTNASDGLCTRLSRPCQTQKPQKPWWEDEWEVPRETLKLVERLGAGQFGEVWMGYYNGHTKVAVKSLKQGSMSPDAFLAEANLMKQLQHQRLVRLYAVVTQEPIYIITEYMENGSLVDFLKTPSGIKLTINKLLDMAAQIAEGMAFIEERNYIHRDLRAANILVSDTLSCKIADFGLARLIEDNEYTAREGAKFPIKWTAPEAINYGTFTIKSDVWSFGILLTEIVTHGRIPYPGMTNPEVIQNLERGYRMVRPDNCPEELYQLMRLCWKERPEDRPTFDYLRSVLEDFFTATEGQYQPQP

In series [4] the target is Eukaryotic peptide chain release factor GTP-binding subunit ERF3A (Homo sapiens) (UniProt P15170). The experiment in a line: Induction of GSPT1 degradation in human KOPT-K1 cells upto 100 nM incubated for 4 hrs by immunoblotting analysis. Format: cell-based. In a few lines:
(§1)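 KOPT-K1 cells were treated with compound at concentrations up to 100 nM. Endogenous GSPT1, IKZF1 and CK1α abundance was assessed by immunoblotting.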

Series [5] concerns the target DNA-binding protein Ikaros (Homo sapiens) (UniProt Q13422). The experiment in a line: Induction of IKZF1 degradation in human KOPT-K1 cells upto 100 nM incubated for 4 hrs by immunoblotting analysis. Format: cell-based. Put shortly: as §1
Series [6] deals with Casein kinase I isoform alpha (Homo sapiens) (UniProt P48729). The experiment in a line: Induction of CK1alpha degradation in human KOPT-K1 cells upto 100 nM incubated for 4 hrs by immunoblotting analysis. Format: cell-based. In a few lines: as §1
Series [7] is described as follows: Permeability in human Caco-2 cells after 2 hrs by UPLC/MS analysis. Format: ADME, cell-based. The note with it: caco-2, 2 h. (Passage across Caco-2 layers is used to estimate intestinal permeability.)
Series [8] is described as follows: Metabolic stability in mouse liver microsomes assessed as clearance measured upto 240 mins in presence of NADPH regenerating system by LC-MS/MS analysis. The conditions noted are these: 4 h. Format: ADME, Microsome.
For series [9], the system named is KOPTK1. The experiment in a line: Cytotoxicity against human KOPT-K1 cells incubated for 72 hrs by Celltiter-Glo assay. The conditions noted are these: for CC50: read-out: LC50 (the source's name). Format: functional. Put shortly:
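Human T-ALL KOPT-K1 cells treated with compounds for 72 h. Viability measured by CellTiter-Glo. LC50 fitted from dose-response data, reported as the mean of three independent experiments ± SD.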

The target in series [10] is T1, Tyrosine-protein kinase Lck. Put plainly: Induction of HiBiT-tagged LCK degradation in human KOPT-K1 cells after 4 hrs by microplate reader analysis. Format: cell-based.
Target sequence in this assay (P06239 whole entry): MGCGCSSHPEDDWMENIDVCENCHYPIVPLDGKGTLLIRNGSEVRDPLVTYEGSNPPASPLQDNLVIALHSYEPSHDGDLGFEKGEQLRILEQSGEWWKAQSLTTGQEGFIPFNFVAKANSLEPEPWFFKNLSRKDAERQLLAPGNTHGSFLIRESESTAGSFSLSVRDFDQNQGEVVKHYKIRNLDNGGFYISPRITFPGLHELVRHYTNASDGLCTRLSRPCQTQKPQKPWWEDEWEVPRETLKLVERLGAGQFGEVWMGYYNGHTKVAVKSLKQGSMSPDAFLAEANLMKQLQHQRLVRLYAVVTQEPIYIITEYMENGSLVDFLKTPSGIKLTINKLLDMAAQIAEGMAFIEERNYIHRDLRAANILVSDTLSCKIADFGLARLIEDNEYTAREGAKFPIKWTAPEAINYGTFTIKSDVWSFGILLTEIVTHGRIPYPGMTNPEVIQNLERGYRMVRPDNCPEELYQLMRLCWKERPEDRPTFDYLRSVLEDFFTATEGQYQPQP
Series [11] can be described thus: Chemical stability of compound in human KOPT-K1 cell culture media assessed as half life incubated upto 48 hrs. Format: physicochemical. Put shortly: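 Compound stability followed in KOPT-K1 cell culture medium over time; half-life derived from the remaining compound.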
Series [12] addresses T1, Tyrosine-protein kinase Lck. Put plainly: Induction of LCK degradation in human KOPT-K1 cells after 4 hrs by immunoblotting analysis. Format: cell-based.
Target sequence in this assay (P06239 whole entry): as above
Series [13] concerns the target Protein cereblon/DNA damage-binding protein 1 (Homo sapiens, UniProt Q96SW2). The experiment in a line: Displacement of Cy5-O-Len from 6His-tagged CRBN/DDB1 (unknown origin) incubated for 1 hr under dark condition by fluorescence polarization assay. Format: protein assay.
The target of series [14] is Eukaryotic peptide chain release factor GTP-binding subunit ERF3A (Homo sapiens) (UniProt P15170). The experiment in a line: Induction of HiBiT-tagged GSPT1 degradation in HEK293T cells upto 10 uM incubated for 4 hrs. Format: cell-based. In a few lines: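 HiBiT-tagged GSPT1 in HEK293T cells was measured after compound exposure at concentrations up to 10 μM.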
Chain of Eukaryotic peptide chain release factor GTP-binding subunit ERF3A (Homo sapiens) (P15170 whole entry): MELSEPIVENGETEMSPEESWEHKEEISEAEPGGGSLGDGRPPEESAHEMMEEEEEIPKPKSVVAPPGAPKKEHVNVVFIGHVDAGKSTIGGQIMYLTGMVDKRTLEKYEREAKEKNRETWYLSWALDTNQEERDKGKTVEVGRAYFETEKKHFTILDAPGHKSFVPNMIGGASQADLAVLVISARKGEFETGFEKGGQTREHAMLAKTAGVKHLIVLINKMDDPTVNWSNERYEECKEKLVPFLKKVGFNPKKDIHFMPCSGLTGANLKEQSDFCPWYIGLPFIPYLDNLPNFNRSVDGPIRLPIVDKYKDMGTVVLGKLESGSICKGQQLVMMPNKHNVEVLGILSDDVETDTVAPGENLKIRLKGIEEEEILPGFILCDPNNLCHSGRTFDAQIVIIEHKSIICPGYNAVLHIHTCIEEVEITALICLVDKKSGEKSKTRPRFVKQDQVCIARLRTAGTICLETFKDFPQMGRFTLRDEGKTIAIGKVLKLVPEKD

Chain of DNA-binding protein Ikaros (Homo sapiens) (Q13422 whole entry, canonical isoform): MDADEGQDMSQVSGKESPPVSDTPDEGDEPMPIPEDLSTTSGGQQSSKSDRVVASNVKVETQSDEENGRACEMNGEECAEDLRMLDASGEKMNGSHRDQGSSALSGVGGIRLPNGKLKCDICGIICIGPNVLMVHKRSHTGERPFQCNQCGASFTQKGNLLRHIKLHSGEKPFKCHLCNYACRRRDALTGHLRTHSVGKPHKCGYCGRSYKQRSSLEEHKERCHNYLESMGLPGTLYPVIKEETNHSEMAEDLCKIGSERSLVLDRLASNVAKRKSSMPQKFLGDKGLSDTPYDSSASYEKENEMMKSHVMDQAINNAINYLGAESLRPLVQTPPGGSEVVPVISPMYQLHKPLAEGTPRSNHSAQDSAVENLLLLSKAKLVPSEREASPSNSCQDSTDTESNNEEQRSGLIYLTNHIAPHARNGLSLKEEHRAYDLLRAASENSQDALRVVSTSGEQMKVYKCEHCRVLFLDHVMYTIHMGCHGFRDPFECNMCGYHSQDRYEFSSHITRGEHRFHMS
Chain of Casein kinase I isoform alpha (Homo sapiens) (P48729 2-337 limits assumed): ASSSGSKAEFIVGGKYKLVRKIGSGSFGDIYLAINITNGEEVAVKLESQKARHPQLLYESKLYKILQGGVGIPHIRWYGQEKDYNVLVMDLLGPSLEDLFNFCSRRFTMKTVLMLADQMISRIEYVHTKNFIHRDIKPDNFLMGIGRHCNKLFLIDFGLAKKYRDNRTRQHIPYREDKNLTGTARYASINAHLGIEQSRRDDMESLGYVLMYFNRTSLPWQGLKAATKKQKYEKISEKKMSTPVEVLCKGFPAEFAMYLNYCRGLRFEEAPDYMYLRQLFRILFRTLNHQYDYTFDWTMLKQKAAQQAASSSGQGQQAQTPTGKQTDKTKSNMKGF
Chain of Protein cereblon/DNA damage-binding protein 1 (Q96SW2 whole entry): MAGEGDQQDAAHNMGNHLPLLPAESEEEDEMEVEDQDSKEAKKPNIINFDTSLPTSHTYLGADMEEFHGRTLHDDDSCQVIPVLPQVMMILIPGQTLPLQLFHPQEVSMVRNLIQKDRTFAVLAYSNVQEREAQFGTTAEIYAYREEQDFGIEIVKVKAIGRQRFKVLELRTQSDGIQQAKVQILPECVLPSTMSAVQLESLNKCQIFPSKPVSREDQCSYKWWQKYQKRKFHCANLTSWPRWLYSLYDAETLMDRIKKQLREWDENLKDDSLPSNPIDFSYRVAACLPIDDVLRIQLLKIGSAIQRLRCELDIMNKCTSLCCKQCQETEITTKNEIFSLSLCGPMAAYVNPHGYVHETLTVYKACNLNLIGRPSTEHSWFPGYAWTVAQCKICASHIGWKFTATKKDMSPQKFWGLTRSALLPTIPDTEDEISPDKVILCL
Chain of Protein cereblon/DNA damage-binding protein 1 (Q16531 whole entry, further chain): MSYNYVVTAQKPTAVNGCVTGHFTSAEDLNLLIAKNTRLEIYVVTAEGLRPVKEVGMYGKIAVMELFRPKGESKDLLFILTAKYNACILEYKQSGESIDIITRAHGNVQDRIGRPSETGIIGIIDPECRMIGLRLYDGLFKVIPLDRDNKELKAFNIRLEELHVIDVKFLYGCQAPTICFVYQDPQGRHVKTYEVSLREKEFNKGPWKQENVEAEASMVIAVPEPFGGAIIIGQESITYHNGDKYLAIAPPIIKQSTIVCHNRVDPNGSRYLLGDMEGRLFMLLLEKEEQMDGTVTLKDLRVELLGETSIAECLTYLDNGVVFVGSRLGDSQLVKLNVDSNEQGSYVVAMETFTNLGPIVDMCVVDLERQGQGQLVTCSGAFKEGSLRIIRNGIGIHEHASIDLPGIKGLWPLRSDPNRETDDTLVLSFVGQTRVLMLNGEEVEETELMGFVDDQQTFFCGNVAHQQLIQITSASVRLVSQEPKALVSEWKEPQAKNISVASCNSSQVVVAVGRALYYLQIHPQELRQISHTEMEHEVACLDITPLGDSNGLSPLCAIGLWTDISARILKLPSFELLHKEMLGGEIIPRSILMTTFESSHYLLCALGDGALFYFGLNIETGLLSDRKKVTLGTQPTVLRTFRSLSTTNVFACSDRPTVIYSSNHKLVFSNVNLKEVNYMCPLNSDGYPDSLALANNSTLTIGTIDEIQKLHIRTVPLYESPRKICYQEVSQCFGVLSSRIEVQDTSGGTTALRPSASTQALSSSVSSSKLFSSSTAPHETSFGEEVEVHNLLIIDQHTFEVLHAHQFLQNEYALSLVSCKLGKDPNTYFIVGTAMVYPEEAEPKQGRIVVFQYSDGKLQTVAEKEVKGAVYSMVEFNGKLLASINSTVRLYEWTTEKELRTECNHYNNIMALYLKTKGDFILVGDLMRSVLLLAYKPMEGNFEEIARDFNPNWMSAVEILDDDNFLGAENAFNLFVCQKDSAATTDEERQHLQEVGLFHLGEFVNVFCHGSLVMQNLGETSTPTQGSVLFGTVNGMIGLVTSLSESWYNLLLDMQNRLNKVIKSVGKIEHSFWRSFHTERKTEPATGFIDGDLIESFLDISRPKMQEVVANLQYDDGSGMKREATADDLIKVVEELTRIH

A word on the half-life: it is the time in which the quantity being followed falls by half. As to `Cc1nc(Nc2ncc(C(=O)Nc3c(C)cccc3Cl)s2)cc(N2CCN(CCO)CC2)n1.O` [DASATINIB], the half-life in series [1] is 49.2 min.

Broadly, the Emax is the maximal effect, on the per cent scale that the assay sets. `Cc1nc(Nc2ncc(C(=O)Nc3c(C)cccc3Cl)s2)cc(N2CCN(CCCC(=O)N3CCN(c4ccc(N5CCC(=O)NC5=O)cc4)CC3)CC2)n1`: in the series on KOPTK1 [2], the CC50 is 37 nM. In series [3], the maximal effect (Emax) is 98.4%. Besides, the result in [4], in [5] and in series [6] was inactive. In series [7], the permeability entry was “Impermeable”. The Stability result in series [8] is “Unstable”.

Broadly, the DC50 is the concentration giving 50% degradation. Regarding `Cc1nc(Nc2ncc(C(=O)Nc3c(C)cccc3Cl)s2)cc(N2CCN(CCCNC(=O)COc3ccc(N4CCC(=O)NC4=O)cc3)CC2)n1`, the CC50 in the series with KOPTK1 [2] amounted to 28 nM; with KOPTK1 [9] it was 0.005 nM. The values for the DC50 in series [10] and in series [12] were 15 nM and 8 nM, respectively. For the same compound, the T1/2 in series [11] is greater than 48 h. For the same compound, the Emax in series [3] is 66%. For the same compound, the outcome in series [4], in series [5] and in [6] was inactive. The permeability result in series [7] was “Impermeable”. In series [8], the Stability entry is “Unstable”.

Regarding `O=C1CCN(c2ccc(N3CCNCC3)cc2)C(=O)N1`, in the series with KOPTK1 [9], the outcome was inactive.

In general, IC50 refers to the concentration that gives 50% inhibition. Lower therefore signals higher potency. In [13], `Cc1nc(Nc2ncc(C(=O)Nc3c(C)cccc3Cl)s2)cc(N2CCN(CCCNC(=O)COc3cccc4c3C(=O)N(C3CCC(=O)NC3=O)C4=O)CC2)n1` (stereo not drawn) displayed an IC50 of 1030 nM. Also, the CC50 in the series with KOPTK1 [2] amounted to 8 nM; with KOPTK1 [9], 10 nM. Also, the DC50 in [10] amounted to 13 nM. In addition, the T1/2 in series [11] turned out to be 13 h. Further, in series [14], the outcome was inactive. Also, in [7], the permeability result is “Impermeable”. Moreover, in series [8], the Stability entry is “Unstable”.

For the compound `Cc1nc(Nc2ncc(C(=O)Nc3c(C)cccc3Cl)s2)cc(N2CCN(CCCC(=O)N3CCN(c4ccc(C5CCC(=O)NC5=O)cc4)CC3)CC2)n1` (stereo not drawn), the CC50 with KOPTK1 [2] amounted to 0.005 nM. In [10], this compound came in with a DC50 of 8 nM. Also, the permeability result in series [7] is recorded as “Impermeable”. For the same compound, the Stability result in series [8] is listed as “Unstable”.

In the case of `Cc1nc(Nc2ncc(C(=O)Nc3c(C)cccc3Cl)s2)cc(N2CCN(CCCNC(=O)COc3ccc(C4CCC(=O)NC4=O)cc3)CC2)n1` (stereo not drawn), in the series on KOPTK1 [2], the CC50 is 0.24 nM. In [10], this compound displayed a DC50 of 6 nM. Moreover, the T1/2 in [11] was greater than 48 h. Also, the permeability result in series [7] was “Impermeable”. In addition, the Stability entry in series [8] is listed as “Unstable”.

For the compound `O=C(O)COc1ccc(N2CCC(=O)NC2=O)cc1`, the outcome with KOPTK1 [9] was inactive.
